Assay outcomes as filed in PubChem BioAssay.
NR2E3 ag-1: NR2E3 (human) agonism | GST-NR2E3/biotin-RetCOR TR-FRET, 1536-well | inhibition of corepressor binding, % at 4.78 µM | 320,000 compounds, 0.12% hits;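 active = percent inhibition above the cutoff of mean plus 3 SD of all tested compounds, set per screening campaign, cut at about 20% in these data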
Target sequence (Q9Y5X4 whole entry, looked up): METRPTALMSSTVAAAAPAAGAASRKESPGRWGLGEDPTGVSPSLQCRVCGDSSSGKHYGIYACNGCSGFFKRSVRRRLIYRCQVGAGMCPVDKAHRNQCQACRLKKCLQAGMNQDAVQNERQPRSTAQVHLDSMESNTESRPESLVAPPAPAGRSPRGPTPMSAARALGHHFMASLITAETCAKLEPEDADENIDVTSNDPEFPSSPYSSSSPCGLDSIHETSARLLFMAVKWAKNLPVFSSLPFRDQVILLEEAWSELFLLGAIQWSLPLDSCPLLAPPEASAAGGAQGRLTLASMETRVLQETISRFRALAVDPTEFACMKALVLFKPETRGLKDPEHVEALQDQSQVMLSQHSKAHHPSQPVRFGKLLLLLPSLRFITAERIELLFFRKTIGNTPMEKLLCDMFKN
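Material: NR2E3–RetCOR corepressor complex / Amount: 1.35 nM GST-NR2E3 / Medium: Tris pH 7.5 / Compound: single nominal compound dose of 4.8 µM / Incubation: 5 h at 4 °C / Technique: TR-FRET, Eu(K)-anti-GST donor, streptavidin-D2 acceptor, ex 340, em 617/671 nm / Read-out basis: percent loss of FRET ratio relative to control wells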
Jurkat NFkB inh: inhibitors of the PMA/ionomycin-induced NF-kB reporter in Jurkat cells; 330,000 compounds, 0.53% hits; inhibition, % at 4 µM; PMA/ionomycin-induced NF-kB luciferase reporter, luminescence; AID 435003; in the data active = inhibition above about 50%
697 NFkB inh: lowers PMA/ionomycin-induced NF-kB signal in 697 B cells | inhibition, % at 4 µM | 697 B-cell NF-kB luciferase reporter, 16 h | 330,000 compounds, 0.33% hits; in the data active = inhibition above about 35%
miR122 inh: inhibitors of miR-122 in Huh7 cells; Huh7 miR-122 Renilla luciferase sensor, 48 h; neutral wells = 0, positive control = 100; activation (reporter increase), % at 12.5 µM; 340,000 compounds, 0.3% hits;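 active = mean replicate activation score at least 90 and every replicate individually at or above 90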;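 also: higher luciferase means less miR-122 activity so hits act as miR-122 inhibitors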
FGF22 binding-1: FGF22 (human) thermal shift binding; recombinant FGF22 thermal shift, SYPRO orange fluorescence; percent of sucrose octasulfate shift, DMSO zero; activity (Tm shift, normalised), % at 9.99 µM; 340,000 compounds, 1.5% hits; AID 651658;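 active = mean Tm shift, scaled 0 neutral to 100 positive control, at about 1.3% or above, every replicate too, limit read from the data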
NR2E3 ag-2: human photoreceptor-specific nuclear receptor agonism. Q9Y5X4. CHO-S Gal4-NCOR/VP16-NR2E3 two-hybrid, luciferase. inhibition of corepressor binding, % at 3.98 µM. 360,000 compounds, 0.35% hits. AID 602229;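 active = inhibition above the mean of all tested compounds plus 3 SD, cut at about 70% in these data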;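 also: higher means lower luciferase signal from less NR2E3 corepressor binding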
FGF22 binding-2: binds human FGF22 shifting its melting temperature; shares compounds with FGF22 binding-1; recombinant FGF22 thermal shift, SYPRO orange fluorescence; thermal shift activity, °C (ΔTm) at 38 µM; 1,000 compounds, 2% hits; AID 720646;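 active = fitted rise in melting shift crosses a set limit at or below the top valid dose tested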
SYPRO no-protein: compound-only SYPRO artifact for FGF22 binders; shares compounds with FGF22 binding-1; compound-only SYPRO orange thermal shift counter-screen, no protein; AC50, µM (top dose mostly 38 µM); 1,000 compounds, 2% hits;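 active = rising signal whose fitted curve reaches the 0.54 level within the top valid dose, showing a melting point, actives reach about 13 µM in these data; inactive = the rest, including activity in the opposite direction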; also: value is where the raw curve crosses a fixed level and not half-maximal
A number is an active result; - = inactive; . = not tested or not shown. Sampled rows, rich in hits. Any-hit rate of the full collection: about 2.2%.

SMILES | NR2E3 ag-1 | Jurkat NFkB inh | 697 NFkB inh | miR122 inh | FGF22 binding-1 | NR2E3 ag-2 | FGF22 binding-2 | SYPRO no-protein
Cc1ccc(S(=O)(=O)NCc2cccnc2)cc1C | - | - | - | - | 3.2 | - | - | -
CCOC(=O)C1CCN(C(=O)CNC(=O)c2nn(-c3ccc(OC)cc3OC)c(=O)c3ccccc23)CC1 | - | - | - | - | 1.6 | - | - | -
O=C(NCCc1c[nH]c2ccccc12)c1cc2sccc2n1Cc1ccccc1 | - | - | - | - | . | - | . | .
CN(C)C(=O)C[C@H]1C=C[C@H](NS(=O)(=O)c2ccccc2)[C@@H](CO)O1 | . | . | . | - | - | . | . | .
O=S(=O)(Nc1cccc(-n2cnnn2)c1)c1ccc(Cl)cc1 | - | - | - | . | 1.7 | - | - | -
COc1ccc(N=NC2C(=O)N(c3ccccc3)N=C2C)cc1 (centres undefined) | - | - | - | . | 1.6 | - | - | -
CCCn1c(CCC(=O)O)nc2cc(S(=O)(=O)N3CCCC3)ccc21 | - | - | - | - | 30 | - | - | -
O=[N+]([O-])c1ccc2nc(NS(=O)(=O)c3ccccc3[N+](=O)[O-])sc2c1 | - | - | - | . | 2.4 | - | - | -
CCCNC(=O)N1CC2(CCN(CC3CCCCC3)CC2)c2c(n(C)c3cc(OC)ccc23)[C@@H]1CO | . | . | . | . | - | . | . | .
CC(=O)c1ccc(NS(=O)(=O)c2ccc(N)cc2)cc1 | - | - | - | - | 25 | - | - | -
O=C(c1cccnc1)N1CC2(C1)[C@H](c1ccccc1)[C@H](CO)N2C(=O)c1cccnc1 | . | . | . | . | - | . | . | .
COc1ccc(C2C([N+](=O)[O-])=C(C)N(C)C(=O)N2C)cc1OC (centres undefined) | - | - | - | - | - | - | . | .
COc1ccccc1NS(=O)(=O)c1cc(C(=O)Nc2ccc(S(=O)(=O)Nc3onc(C)c3C)cc2)ccc1C | . | . | . | - | 1.8 | - | - | -
C#CCN(C)Cc1ccccc1 | - | - | - | - | - | - | . | .
C[C@@H]1CCCCO[C@H](CN(C)C(=O)C2CCCCC2)[C@H](C)CN([C@@H](C)CO)C(=O)c2cc(NC(=O)c3ccncc3)ccc2O1 | . | . | . | - | - | . | . | .
Cc1noc(C)c1NC(=O)N[C@@H]1CC[C@@H](CCNC(=O)C2CCC2)O[C@@H]1CO | . | . | . | . | - | . | . | .
Cc1ccsc1/C=N/Nc1ccc(C(=O)O)cc1 | - | - | - | . | - | - | . | .
COCC(=O)N1CC2(C1)[C@@H](c1ccccc1)[C@@H](CO)N2C(=O)NC1CCCC1 | . | . | . | . | 1.4 | . | - | -
CO[C@H]1CN(C)C(=O)c2cc(NC(=O)c3nc4ccccc4s3)ccc2OC[C@@H](C)N(Cc2cncnc2)C[C@@H]1C | . | . | . | . | - | . | . | .
COCC#Cc1cnc2c(c1)C(=O)N([C@H](C)CO)C[C@H](C)[C@H](CN(C)C(=O)c1cnccn1)O2 | . | . | . | - | 3.2 | . | - | -
N#CCSc1n[nH]c2nc3c(c(=O)n12)C1(CCCCC1)Cc1ccccc1-3 | - | - | - | - | 1.9 | - | - | -
CN(C)CC(=O)Nc1ccc2c(c1)[C@H]1C[C@H](CC(=O)N(C)C)O[C@H](CO)[C@H]1O2 | . | . | . | - | - | . | . | .
C[C@@H]1CN([C@@H](C)CO)C(=O)c2cccc(NC(=O)CCCCCC(=O)Nc3ccccc3N)c2O[C@@H]1CN(C)S(=O)(=O)c1cn(C)cn1 | . | . | . | . | - | . | . | .
Cn1c(C(=O)NCCc2c[nH]c3ccccc23)cc2sccc21 | - | - | - | - | 1.6 | - | - | -
CC=Cc1ccc2n(c1=O)C[C@@H]1[C@@H](CO)[C@H](C(=O)NCC(F)(F)F)N(C(=O)c3cccnc3)[C@H]21 (mixture of isomers) | . | . | . | . | - | . | . | .
COc1ccc(-c2csc(NC(=O)CN3C(=O)C4CCCCC4C3=O)n2)c(OC)c1 (centres undefined) | - | - | - | - | 1.6 | - | - | 10µM
